The text below walks through data of ChEMBL document CHEMBL1157719, “1-Indol-1-yl-propan-2-ones and related heterocyclic compounds as dual inhibitors of cytosolic phospholipase A(2)alpha and fatty acid amide hydrolase” (Bioorg Med Chem, 2010).

The source made the active and inactive calls. The calls are words filed in the database; no cut-off is given here.

Test [1] deals with T1, Cytosolic phospholipase A2 (Homo sapiens) (UniProt P47712).
T1 sequence (whole entry): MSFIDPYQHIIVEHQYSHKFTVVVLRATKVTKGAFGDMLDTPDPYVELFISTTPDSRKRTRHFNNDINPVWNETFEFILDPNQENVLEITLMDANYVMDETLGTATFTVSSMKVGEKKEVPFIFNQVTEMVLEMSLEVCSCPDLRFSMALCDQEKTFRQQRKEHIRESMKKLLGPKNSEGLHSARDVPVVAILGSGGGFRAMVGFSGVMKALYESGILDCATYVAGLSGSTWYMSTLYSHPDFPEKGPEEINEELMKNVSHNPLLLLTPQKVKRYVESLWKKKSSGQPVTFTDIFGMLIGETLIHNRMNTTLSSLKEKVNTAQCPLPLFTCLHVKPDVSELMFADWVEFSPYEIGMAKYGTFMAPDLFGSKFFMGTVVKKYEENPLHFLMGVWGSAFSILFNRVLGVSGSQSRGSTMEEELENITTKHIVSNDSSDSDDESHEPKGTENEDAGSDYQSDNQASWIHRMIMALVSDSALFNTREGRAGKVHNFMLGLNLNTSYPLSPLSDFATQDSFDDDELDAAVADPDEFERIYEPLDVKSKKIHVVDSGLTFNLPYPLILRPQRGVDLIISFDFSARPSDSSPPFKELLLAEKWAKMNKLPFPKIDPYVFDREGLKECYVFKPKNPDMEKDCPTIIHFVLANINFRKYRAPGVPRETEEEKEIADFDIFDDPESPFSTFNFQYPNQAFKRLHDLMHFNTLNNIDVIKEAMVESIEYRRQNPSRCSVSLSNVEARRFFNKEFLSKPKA
Kind of test: Inhibition of cPLA2 from human platelets at 10 uM by RP-HPLC. Summed up: (§1)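 cPLA2α purified from human platelets; substrate sonicated covesicles of SAPC 200 μM and 1,2-dioleoyl-sn-glycerol 100 μM. Reaction 60 min, stopped with acetonitrile/methanol/0.1 M EDTA-Na2 containing 4-undecyloxybenzoic acid internal standard and NDGA. Arachidonic acid released measured by RP-HPLC, UV 200 nm, after solid-phase extraction, with vs without inhibitor; max 10 μM. IC50 means of at least two independent determinations.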

Test [2] deals with T2, Fatty-acid amide hydrolase 1 (Rattus norvegicus) (UniProt P97612).
T2 sequence (whole entry): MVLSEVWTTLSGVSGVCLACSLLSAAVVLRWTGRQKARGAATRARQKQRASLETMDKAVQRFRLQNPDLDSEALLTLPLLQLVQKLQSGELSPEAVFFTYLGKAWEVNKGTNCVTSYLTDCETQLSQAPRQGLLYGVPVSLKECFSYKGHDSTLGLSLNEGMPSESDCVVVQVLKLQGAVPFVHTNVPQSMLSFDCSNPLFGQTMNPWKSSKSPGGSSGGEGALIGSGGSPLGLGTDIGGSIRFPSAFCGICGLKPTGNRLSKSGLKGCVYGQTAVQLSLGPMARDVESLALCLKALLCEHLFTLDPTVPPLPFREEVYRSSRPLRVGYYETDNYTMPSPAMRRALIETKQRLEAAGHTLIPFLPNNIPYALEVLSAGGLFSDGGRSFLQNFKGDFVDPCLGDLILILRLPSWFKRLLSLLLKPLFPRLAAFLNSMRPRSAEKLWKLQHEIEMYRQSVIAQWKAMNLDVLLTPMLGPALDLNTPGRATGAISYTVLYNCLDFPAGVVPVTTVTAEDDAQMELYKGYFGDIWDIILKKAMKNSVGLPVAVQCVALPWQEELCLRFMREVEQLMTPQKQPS
Put plainly: Inhibition of FAAH from rat brain microsomes at 10 uM by RP-HPLC. The essentials:
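Rat brain microsomes as FAAH source; substrate N-(2-hydroxyethyl)-4-pyren-1-ylbutanamide 100 μM solubilized with Triton X-100 0.2%. Incubated 45 min, then stopped with acetonitrile/methanol plus internal standard 6-pyren-1-ylhexanoic acid. Released 4-pyren-1-ylbutanoic acid quantified directly by RP-HPLC with fluorescence (ex 340, em 380 nm), with vs without inhibitor. Inhibitor max 10 μM; IC50 means of at least two independent determinations.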

A short description of test [3]: inhibition of MAGL up to 10 uM. The essentials: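 MAGL set up like the FAAH assay, using pyrene-labelled substrate 1,3-dihydroxypropan-2-yl 4-pyren-1-ylbutanoate; product measured by RP-HPLC with fluorescence detection; highest test concentration 10 μM.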
Test [4] concerns the target T3, Cytosolic phospholipase A2 (Homo sapiens, UniProt P47712).
T3 sequence (P47712 whole entry): T1 sequence (whole entry)
Kind of test: Inhibition of cPLA2 from human platelets by RP-HPLC. Summed up:
as §1

Test [5] concerns the target T4, Fatty-acid amide hydrolase 1 (Rattus norvegicus, UniProt P97612).
T4 sequence (P97612 whole entry): T2 sequence (whole entry)
Kind of test: Inhibition of FAAH from rat brain microsomes by RP-HPLC.

Regarding `CCCCCCCCc1ccc(OCC(=O)Cn2cccc2)cc1`, the inhibition result in test [1], in test [2] and in test [3] was “inactive” each time.
On to `CCCCCCCCc1ccc(OCC(=O)Cn2ccc3c(C(=O)O)cccc32)cc1`, for which the IC50 in test [4] and in test [5] was more than 10000 nM throughout. Also, the inhibition – broadly, the share of the control response that was lost under treatment – in test [2] is 40%. In test [3], the inhibition result is “inactive”.
With `CCCCCCCCc1ccc(OCC(=O)Cn2cnc3ccc(C(=O)O)cc32)cc1`, half-maximal inhibition in test [5] (IC50) required 3100 nM. In test [3], the inhibition entry is “inactive”.
Consider `CCCCCCCCc1ccc(OCC(=O)Cn2ncc3ccccc32)cc1`, for which the inhibition entry in test [1] and in test [3] was “inactive” each time. In addition, the IC50 – broadly, the concentration that inhibits the measured activity by half – in test [5] is 5000 nM.
In turn, `CC(C)CN(Cc1ccccc1-c1ccccc1)[C@@H]1C[C@@H](CNC(=O)/C=C/c2ccc(/C=C3\SC(=O)NC3=O)cc2)N(C(=O)c2ccccc2C(=O)c2ccc(F)cc2F)C1` registered a 50% inhibitory concentration (IC50) in test [4] of 31 nM. Besides, the inhibition entry in test [2] was “inactive”.
As for `CCCCCCCCc1ccc(OCC(=O)Cn2ccnc2)cc1`, the IC50 in test [4] was determined as 500 nM; in test [5], 760 nM. For the same compound, in test [3], the inhibition result is “inactive”.
Compound `CCCCCCCCc1ccc(OCC(=O)Cn2nnc3ccc(C(=O)O)cc32)cc1` displayed an IC50 in test [5] of 200 nM. In addition, the inhibition result in test [3] is “inactive”.
With `CCCCCCCCc1ccc(OCC(=O)Cn2c(C(=O)O)cc3ccccc32)cc1`, the inhibition result in test [1], in test [2] and in test [3] was “inactive” throughout.
In turn, `CCCCCCCCc1ccc(OCC(=O)Cn2cnc3cc(C(=O)O)ccc32)cc1` had an IC50 in test [5] of 610 nM. In addition, the inhibition entry in test [3] is “inactive”.
Consider `CCCCCCCCc1ccc(OCC(=O)Cn2ccc3cc(C#N)ccc32)cc1`, for which the IC50 in test [4] and in test [5] was more than 10000 nM each time. Further, in test [2], the inhibition worked out at 42%. In test [3], the inhibition entry was “inactive”.
Consider `CCCCCCCCc1ccc(OCC(=O)Cn2ccc3ccccc32)cc1`, for which the inhibition result in test [1], in test [2] and in test [3] was “inactive” in each case.
For the compound `CCCCCCCCc1ccc(OCC(=O)Cn2cc(C=O)c3cc(C(=O)O)ccc32)cc1`, the inhibition entry in test [2] and in test [3] was “inactive” each time.
As to `CCCCCCCCc1ccc(OCC(=O)Cn2ccc(C(=O)O)n2)cc1`, the IC50 in test [4] is 8200 nM; in test [5], more than 10000 nM. For the same compound, in test [2], the inhibition is 39%. For the same compound, the inhibition result in test [3] was “inactive”.
As for `CCCCCCCCc1ccc(OCC(=O)Cn2cc(C(=O)O)cn2)cc1`, the values for the IC50 in test [4] and in test [5] were 1800 nM and 110 nM, respectively. In test [3], the inhibition entry is “inactive”.
Take `CCCCCCCCc1ccc(OCC(=O)Cn2ccc3cc(C(=O)O)ccc32)cc1`: the IC50 in test [5] was 2800 nM. For the same compound, the inhibition entry in test [3] is “inactive”.
In test [5], `CCCCCCCCc1ccc(OCC(=O)Cn2ccc3cc(C(N)=O)ccc32)cc1` came in with an IC50 of 6400 nM. Moreover, in test [3], the inhibition result is “inactive”.
Consider `O=C(CCCCCc1ccccc1)c1nc2ncccc2o1`, for which the inhibition entry in test [1] is “inactive”. Besides, half-maximal inhibition in test [5] (IC50) was put at 9 nM.
Regarding `CCCCCCCCCCOc1ccc(OCC(=O)COc2ccc(C(=O)O)cc2)cc1`, the IC50 in test [5] stood at 59 nM. In test [3], the inhibition entry was “inactive”.
On to `CCCCCCCCc1ccc(OCC(=O)Cn2ccc3cc(C=O)ccc32)cc1`, for which the IC50 in test [5] was more than 10000 nM. In test [2], this compound displayed an inhibition of 45%. Moreover, the inhibition result in test [3] is “inactive”.
In test [5], `CCCCCCCCc1ccc(OCC(=O)Cn2nnc3cc(C(=O)O)ccc32)cc1` yielded an IC50 of 140 nM. For the same compound, the inhibition result in test [3] is “inactive”.
With `CCCCCCCCc1ccc(OCC(=O)Cn2ccc(C(=O)O)c2)cc1`, the IC50 in test [4] amounted to 5000 nM; in test [5], 3600 nM. In addition, the inhibition result in test [3] was “inactive”.
Compound `CCCCCCCCc1ccc(OCC(=O)Cn2cc(C(=O)O)c3ccccc32)cc1` gave an IC50 in test [4] of more than 10000 nM. For the same compound, the inhibition entry in test [2] and in test [3] was “inactive” throughout.
Turning to `CCCCCCCCc1ccc(OCC(=O)Cn2cc(C#N)c3cc(C(=O)O)ccc32)cc1`, the inhibition entry in test [2] and in test [3] was “inactive” throughout.
With `CCCCCCCCc1ccc(OCC(=O)Cn2cc(C(=O)OC)c3cc(C(=O)O)ccc32)cc1`, the inhibition result in test [2] and in test [3] was “inactive” each time.
Regarding `CCCCCCCCc1ccc(OCC(=O)Cn2ccc3cc(Cl)ccc32)cc1`, the inhibition result in test [1], in test [2] and in test [3] was “inactive” throughout.
In the case of `NC(=O)c1cccc(-c2cccc(OC(=O)NC3CCCCC3)c2)c1`, the inhibition entry in test [1] is “inactive”.
As to `CCCCCCCCc1ccc(OCC(=O)Cn2cc(C(C)(C)C)c3cc(C(=O)O)ccc32)cc1`, the inhibition entry in test [2] and in test [3] was “inactive” in each case.
In the case of `CCCCCCCCc1ccc(OCC(=O)Cn2cc(C(=O)O)c3cc(C(=O)O)ccc32)cc1`, the inhibition entry in test [2] and in test [3] was “inactive” throughout.
Take `CCCCCCCCc1ccc(OCC(=O)Cn2ncc3cc(C(=O)O)ccc32)cc1`: the midpoint of inhibition in test [5], the IC50, lay at 160 nM. Moreover, in test [3], the inhibition entry was “inactive”.
`CCCCCCCCc1ccc(OCC(=O)Cn2cccc2C(=O)O)cc1`: the inhibition result in test [1], in test [2] and in test [3] was “inactive” throughout.
In test [5], `CCCCC/C=C\C/C=C\C/C=C\C/C=C\CCCC(=O)C(F)(F)F` [ARACHIDONYL TRIFLUOROMETHYLKETONE] yielded an IC50 of 3700 nM. Also, the inhibition entry in test [3] is “inactive”.
Turning to `CCCCCCCCc1ccc(OCC(=O)Cn2ccc3cc(C)ccc32)cc1`, the inhibition entry in test [1], in test [2] and in test [3] was “inactive” throughout.
With `CCCCCCCCc1ccc(OCC(=O)Cn2cnc(C(=O)O)c2)cc1`, the IC50 in test [4] came out at 5300 nM; in test [5] it was 1900 nM. Moreover, in test [3], the inhibition result is “inactive”.
Regarding `CCCCCCCCc1ccc(OCC(=O)Cn2cc(Cl)c3cc(C(=O)O)ccc32)cc1`, the inhibition entry in test [2] and in test [3] was “inactive” in each case.
On to `CCCCCCCCc1ccc(OCC(=O)Cn2cc(C(C)=O)c3cc(C(=O)O)ccc32)cc1`, for which the IC50 in test [4] is 12 nM. Also, the inhibition entry in test [2] and in test [3] was “inactive” each time.
In test [5], `CCCCCCCCc1ccc(OCC(=O)Cn2ncc3ccc(C(=O)O)cc32)cc1` registered an IC50 of more than 10000 nM. In addition, the inhibition in test [2] is 23%. The inhibition result in test [3] is “inactive”.
As to `CCCCCCCCc1ccc(OCC(=O)Cn2ccc3ccc(C(=O)O)cc32)cc1`, the inhibition entry in test [2] and in test [3] was “inactive” each time.
As for `CCCCCCCCc1ccc(OCC(=O)Cn2nnc3ccccc32)cc1`, the IC50 in test [4] came out at 2200 nM; in test [5], 47 nM. In addition, in test [3], the inhibition result is “inactive”.
Take `CCCCCCCCc1ccc(OCC(=O)Cn2ccc3cc(C(=O)OC)ccc32)cc1`: the IC50 in test [4] was more than 10000 nM. Also, the inhibition entry in test [2] and in test [3] was “inactive” each time.
